Shown are actives, neighbours in structure and some others; about 0.58% of the full set was active somewhere.
OXTR potentiator: human OXTR potentiation | CHO-OTR cells, Fluo-8 calcium fluorescence, potentiator mode; 0% = oxytocin EC15, 100% = EC100 | actives 0.061% (n = 320,000) | P30559 | activation, % at 3 µM;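 active = activation above that plate's cutoff, the mean activation of tested compounds plus 3 SD, cut at about 6.6% in these data, passing the limit was not always enough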;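 note: 100% uses oxytocin at 75 nM as the full agonist control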
Target sequence (P30559 whole entry, looked up): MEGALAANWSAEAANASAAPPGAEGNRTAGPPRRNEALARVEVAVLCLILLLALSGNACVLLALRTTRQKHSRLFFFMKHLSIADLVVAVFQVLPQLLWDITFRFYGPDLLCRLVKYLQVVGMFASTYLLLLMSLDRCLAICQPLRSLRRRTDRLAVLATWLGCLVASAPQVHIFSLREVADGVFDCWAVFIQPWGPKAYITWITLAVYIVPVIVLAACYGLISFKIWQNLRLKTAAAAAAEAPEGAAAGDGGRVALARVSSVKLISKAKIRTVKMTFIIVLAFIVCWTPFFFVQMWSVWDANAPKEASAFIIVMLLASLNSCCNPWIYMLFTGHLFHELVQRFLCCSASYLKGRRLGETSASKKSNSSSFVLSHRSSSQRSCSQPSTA
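Assay system: CHO cell line stably expressing human OTR | Also added: Oxytocin at about EC15, sub-maximal agonist stimulus | Times: Compound 6 min at room temperature before oxytocin, 100 s read | Measured by: Fluo-8 intracellular calcium fluorescence, ex 470-495, em 515-575 nm | Controls: EC15 oxytocin alone as 0%, 75 nM oxytocin as 100%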
TRPML3 ag: activates the human TRPML3 channel. actives 0.29% (n = 220,000). HEK293 TRPML3-YFP, Fluo-8 calcium fluorescence; 100% = the carbachol control signal. activation, % at 3 µM;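 active = activation above its plate's cutoff, the mean activation of the plate's test wells plus 3 SD, cut at about 12% in these data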;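 note: 0% = DMSO only wells and 100% = carbachol wells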
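Material: TRPML3-YFP stable HEK293 cells | Dosing: One concentration, 3 µM nominal, 0.3% DMSO | Timing: 125 s total fluorescence read per well | Technique: Fluo-8 calcium dye fluorescence, ex 470-495, em 515-575 nm | Measure: Percent activation from peak-to-basal fluorescence ratio, scaled between DMSO and carbachol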
zfTRPN1 agonist: zebrafish TRPN1 (NompC) channel agonism; AID 1424; actives 0.18% (n = 220,000); HEK293 zebrafish TRPN1-YFP, Fluo-8 calcium fluorescence; 100% = response to 87 µM carbachol; activation, % at 3 µM;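 active = activation above its plate's cutoff, the mean activation of test wells on that plate plus 3 SD, cut at about 19% in these data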;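 note: 0% = DMSO alone and 100% = 87 µM carbachol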
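Material: zebrafish TRPN1-YFP in HEK293 cells; Doses: single test compound dose, 3 µM nominal, 0.3% DMSO; Timing: dye loading 1 h at 37 °C, then 30 min room temperature; Technique: intracellular calcium fluorescence with Fluo-8; Benchmarks: high carbachol 87 µM, low DMSO alone.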
V1aR counter: activates human V1a receptor in oxytocin agonist counter-screen; P37288; CHO-V1R cells, Fluo-8 calcium fluorescence, agonist mode; 0% DMSO, 100% 3 nM vasopressin; activation, % at 3 µM; actives 0.25% (n = 320,000); AID 2797;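 active = activation above the mean activation of all tested compounds plus 3 SD, per screening run, cut at about 20% in these data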;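 note: signal is peak over basal fluorescence ratio across a 100 second FLIPR read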
OXTR ag: activates the human oxytocin receptor; P30559; actives 0.32% (n = 320,000); activation, % at 3 µM; CHO-OTR cells, Fluo-8 calcium fluorescence; normalized: DMSO 0%, oxytocin 100%; AID 2435;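 active = activation above the mean of all tested compounds plus 3 SD, cutoff set per screening run, cut at about 20% in these data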;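 note: peak over basal fluorescence ratio from a 100 s FLIPR kinetic read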
OXTR agonist cf: confirmation of human oxytocin receptor agonists; shares compounds with OXTR ag; CHO-OTR cells, Fluo-8 calcium fluorescence, agonist; activation, % at 3 µM; actives 20% (n = 390); AID 434963;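 active = mean activation above about 20% derived from the earlier single-dose screen, limit read from the data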;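 note: peak over minimum fluorescence ratio per well during a 100 second FLIPR read; 0% = DMSO alone and 100% = oxytocin high control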
V1R ag counter 3x: counter-screen for oxytocin receptor agonists: V1a receptor agonists. shares compounds with OXTR ag. AID 434991. CHO-V1R cells, Fluo-8 calcium fluorescence, agonist. activation, % at 3 µM. actives 10% (n = 390);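 active = mean activation over triplicate exceeds the hit threshold set in the earlier primary screen, cut at about 20% in these data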;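 note: peak over basal fluorescence ratio within a 100 second read; 0% = DMSO alone and 100% = 3 nM vasopressin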
The depositor's hits bear a star; . = no result shown.

SMILES	OXTR potentiator	TRPML3 ag	zfTRPN1 agonist	V1aR counter	OXTR ag	OXTR agonist cf	V1R ag counter 3x
O=C(NC1CCCC1)C(c1cccs1)N(CC1CCCO1)C(=O)Cc1cccs1 (configuration not stated)	-13	0	1	-1	20*	-1	1
Cc1cc(C)nc(NN2C(=O)/C(=C/c3ccccc3)SC2=S)n1	2	0	0	0	-1	.	.
C1=C(CCNc2ncnc3c2[nH]c2ccccc23)CCCC1	-8	8	21*	8	21*	16	14
COC(=O)c1cc(=O)n(CCc2ccc(OC)c(OC)c2)c(=Nc2ccc(F)c(Cl)c2)s1	-2	0	1	7	-1	.	.
COc1cccc2c1C(=O)c1c(O)c3c(c(O)c1C2=O)C[C@@](O)(C(=O)CO)C[C@@H]3O[C@H]1C[C@H](N)[C@@H](O)[C@H](C)O1	-12	.	.	18	23*	11	20
Cc1ccccc1-n1sc2cc(F)ccc2c1=O	-8	8	12	16	23*	14	15
CCOC(=O)c1[nH]c2ccccc2c1N=CN(CC)CC	-4	1	0	1	-1	.	.
COc1ccccc1Oc1ccc2c(c1)C(=O)N(c1ccc(O)cc1)C2=O	-18	1	1	7	26*	1	4
O=C(NC1CC(=O)N(c2ccc3c(c2)OCCO3)C1)N1CCC(O)CC1 (configuration not stated)	-5	.	.	0	1	.	.
N#CCCn1nc(-c2ccc(Cl)cc2)cc1Nc1ccccc1NC(=O)C(F)(F)F	-21	1	4	18	24*	4	3
O=C(Cn1cnc2c(nnn2Cc2ccccc2)c1=O)Nc1ccc2c(c1)OCCO2	-5	.	.	1	1	.	.
CC(=O)n1cc([C@H]2C=C(C(N)=O)O[C@@H](OCc3ccc(CO)cc3)C2)c2ccccc21	-16	.	.	17	20*	19	13
CCN(CC)c1ccc(/C=C/c2nc3ccccc3s2)cc1	-12	3	4	6	7	.	.
CN(c1ccccc1)c1ccc(/C=C/[N+](=O)[O-])cc1	-12	10	16	15	29*	26*	32*
CS(=O)(=O)c1ccccc1-c1nc(-c2ccc([N+](=O)[O-])cc2)no1	-6	1	2	0	0	.	.
COc1cccc(/C=N/Nc2snc(SC)c2C#N)c1O	-10	10	11	13	21*	20*	11
CSc1cccc(NS(=O)(=O)c2ccc3c(c2)CCN3C(C)=O)c1	-23	.	.	17	20*	11	10
CC(=O)C1C(=O)CC(C)(O)C(C(C)=O)C1c1ccccc1 (configuration not stated)	-2	0	2	1	1	.	.
NC(=O)CC(NC(=O)Cc1ccc(Br)cc1)c1ccc(N2CCC(N3CCCCC3)CC2)c([N+](=O)[O-])c1 (configuration not stated)	0	.	.	0	0	.	.
O=Cc1[nH]c2ccccc2c1N(C(=O)CCl)c1ccc([N+](=O)[O-])cc1	-18	3	5	11	21*	16	11
COc1ccc(CCn2c(C(C)C)nc3c(c(=O)c4ccccc4n3C)c2=O)cc1	-19	0	-2	10	30*	0	13
CC(C)CCOc1ccc(C(=O)NN2C(=O)NC3(CCCCC3)C2=O)cc1	-8	.	.	2	2	.	.
O=[N+]([O-])c1ccc(O)c(-c2cc(C(F)(F)F)nc(-c3ccccc3)n2)c1	-23	.	.	16	26*	15	12
COc1ccc(C(=O)CSc2nnc(CNc3ccc(C)cc3C)o2)cc1	-22	1	-1	11	25*	2	3
COc1ccc(C2SCCN2C(=S)Nc2cccc(Cl)c2)cc1 (configuration not stated)	-21	1	2	14	23*	30*	18
Brc1ccc(CN2CCN(Cc3c[nH]c4ccccc34)CC2)cc1	-18	.	.	7	20*	8	4
O=S1(=O)CC2SC(=S)N(Cc3ccccc3)C2C1 (configuration not stated)	-3	1	0	0	0	.	.
COc1ccc(OC)c(C2CC(=O)Nc3c2c(=O)[nH]c2ncnn32)c1 (configuration not stated)	-5	1	1	3	1	.	.

High-throughput results (PubChem)
